High-throughput results deposited in PubChem BioAssay by several laboratories.
Most compounds without a hit are left out; they make up all but 1.4% or so of the library.
NR2E3 ag-1: inhibitors of NR2E3-RetCOR corepressor binding, primary screen, NR2E3 agonist project, biochemical, TR-FRET, GST-NR2E3, biotin-RetCOR | Photoreceptor-specific nuclear receptor (Homo sapiens), Q9Y5X4 | 1536-well | inhibition of corepressor binding, % at 4.78 µM | 320,000 compounds, 0.12% hits | AID 2300, 2010;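 active = percent inhibition above the cutoff of mean plus 3 SD of all tested compounds, set per screening campaign, cut at about 20% in these data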;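 also: 0% = DMSO wells and 100% = biotin wells as full block of FRET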
Target sequence (Q9Y5X4 whole entry, looked up): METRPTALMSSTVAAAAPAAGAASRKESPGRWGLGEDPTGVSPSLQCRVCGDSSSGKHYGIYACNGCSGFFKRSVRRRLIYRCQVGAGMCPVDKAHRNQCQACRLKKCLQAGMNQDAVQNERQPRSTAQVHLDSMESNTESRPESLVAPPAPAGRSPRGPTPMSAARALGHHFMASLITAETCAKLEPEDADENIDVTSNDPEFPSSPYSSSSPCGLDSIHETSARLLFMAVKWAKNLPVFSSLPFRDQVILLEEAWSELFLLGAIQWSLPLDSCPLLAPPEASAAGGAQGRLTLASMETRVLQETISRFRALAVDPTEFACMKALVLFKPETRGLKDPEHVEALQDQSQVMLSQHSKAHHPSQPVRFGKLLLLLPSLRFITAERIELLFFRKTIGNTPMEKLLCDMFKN
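Test system: GST-NR2E3 and biotin-RetCOR proteins | Quantity: 1.35 nM GST-tagged NR2E3 final | Medium: Tris pH 7.5 | Also added: 7 nM biotin-RetCOR | Dosing: Compound at 4.8 µM, single dose | Timing: 5 h at 4 °C | Detection: Time-resolved FRET | Read-out basis: Percent inhibition | Benchmarks: Biotin wells as high control, 0.6% DMSO wells as low control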
NR2E3 ag-2: NR2E3 agonists in two-hybrid cells, primary screen, cell-based, luminescence, CHO-S, Gal4-NCOR/VP16-NR2E3 | 360,000 compounds, 0.35% hits | Photoreceptor-specific nuclear receptor (Homo sapiens), Q9Y5X4 | luciferase | inhibition of corepressor binding, % at 3.98 µM;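 active = inhibition above the mean of all tested compounds plus 3 SD, cut at about 70% in these data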;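 also: 0% = DMSO with NR2E3 transfected cells and 100% = cells lacking NR2E3 construct; higher means lower luciferase signal from less NR2E3 corepressor binding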
Rev-erbA mod: modulators of Rev-erb alpha DNA binding, primary screen, biochemical, FITC-DNA, fluorescence polarization, uHTS; Rev-erbα–FITC-DNA binding, 90 min; AID 1259318, 2017; activity, % at 10 µM; 370,000 compounds, 0.79% hits;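 active = activity above about 14%, limit read from the data; passing the limit was not always enough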;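 also: 0% = DMSO wells with 35 nM protein and 100% = DMSO wells with 750 nM protein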
PG9 binder: binders of HIV-1 gp120 antibody PG9, primary screen, biochemical, TR-FRET | HIV-1 gp120 / PG9 antibody interaction | TR-FRET gp120-PG9 antibody binding | inhibition, % at 6.7 µM | 360,000 compounds, 0.43% hits; in the data active = inhibition above about 8.5%
NR2E3 ag conf: NR2E3 agonist confirmation in cells, cell-based, luminescence, CHO-S two-hybrid; shares compounds with NR2E3 ag-2; CHO-S mammalian two-hybrid NR2E3-NCOR, luciferase luminescence; inhibition, % at 3.98 µM; 2,300 compounds, 51% hits; AID 624378, 2012;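 active = average inhibition above a cutoff equal to the mean inhibition of all tested compounds plus one SD, cut at about 70% in these data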;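 also: 0% = DMSO in NR2E3 cells and 100% = DMSO in cells lacking NR2E3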
GAL4-VP16 luc: GAL4-VP16 reporter modulators, confirmation, counter-screen for NR2E3 agonist project, cell-based, luminescence, CHO-S, high throughput; shares compounds with NR2E3 ag-2; CHO-S GAL4-VP16 luciferase reporter; 2,300 compounds, 29% hits; inhibition, % at 3.98 µM;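 active = mean inhibition above a cutoff equal to the average over all tested compounds plus one standard deviation, cut at about 70% in these data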;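 also: luciferase from a UAS reporter driven by GAL4-VP16 transactivation; 0% = DMSO with VP16-transfected cells and 100% = DMSO with cells lacking VP16; higher means less reporter light so more repression of VP16 activity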
* marks the source's active call; other numbers are inactive results; x = not tested or not shown.

SMILES	NR2E3 ag-1	NR2E3 ag-2	Rev-erbA mod	PG9 binder	NR2E3 ag conf	GAL4-VP16 luc
CCOC(=O)[C@@]12CCC3=C1N(CCC3)C(=O)[C@H](CC(=O)NCc1ccccc1)C2	x	x	-1	x	x	x
O=S1(=O)c2ccc(Br)cc2OC[C@H](Cc2ccccc2)N1Cc1cn(Cc2ccc(Br)cc2)nn1	x	x	-1	x	x	x
Cc1ccc(NS(=O)(=O)c2ccc(-n3cccn3)cc2)cc1F	-1	57	-2	-1	37	37
O=C1C(=O)N(Cc2ccc(-c3ccc(Cl)nc3)cc2)c2ccc(OC(F)(F)F)cc21	x	x	1	x	x	x
O=C(OCCN1CCCC12CCC(c1ccccc1)CC2)c1ccccc1 (stereo unspecified)	x	x	2	x	x	x
O=C(c1ccccc1)c1ccc(Cn2cc(-c3ccccc3)nn2)cc1	-3	64	0	-1	84*	64
Cc1ccc2ccc3cccnc3c2n1	1	67	3	0	45	9
COc1ccc2nc(SCC(=O)N3CCCCC3)c(C#N)cc2c1	2	11	-3	-1	x	x
C#CCNC(=O)C[C@H]1C[C@@]2(C(=O)OC)C(=C[C@H](COCc3ccccc3)O[C@@H]2C)N(CCc2ccc(OC)c(OC)c2)C1=O	x	x	4	x	x	x
Cc1ccc(S(=O)(=O)N2[C@@H](c3cccc(Cl)c3)C(C(=O)O)=CC[C@H]2c2ccc(C(C)C)cc2)cc1	1	73*	11	-2	23	27
COc1ccc(OC)c(NC(=O)CSc2nnnn2-c2ccc3c(c2)OCO3)c1	0	101*	-5	-1	100*	40
CC(C)C[C@@H]1COc2cc(Br)ccc2S(=O)(=O)N1Cc1cn(CC2CCCCC2)nn1	x	x	-6	x	x	x
O=C(Nc1ccc(OC(F)(F)F)cc1)N1CCN(c2ccnc3cc(Cl)ccc23)CC1	-2	65	6	0	94*	70
O=C(Nc1ccc(OC(F)(F)F)cc1)N1CCc2nc(NCc3cccc(Oc4ccccc4)c3)ncc2C1	x	62	3	1	21	46
O=C(NNC(=O)c1cccc(S(=O)(=O)N2CCc3ccccc32)c1)c1ccccc1	x	53	-1	0	80*	71*
CC(NC(=O)CSc1nnc(-c2cc3cc(Cl)ccc3o2)n1C)c1ccccc1 (stereo unspecified)	0	0	2	-2	x	x
Cc1ccc(-c2nnc(SCC(=O)Nc3ccc(F)cc3F)n2Cc2ccco2)cc1	x	x	6	x	x	x
CC(C)CCCCCCCCCCCCC(=O)NCC(=O)NC1C(O)C(O)C(Nc2ncnc3nc[nH]c23)OC1C(O)CO (stereo unspecified)	x	100*	x	x	100*	101*
CCOC(=O)N1CCN(C(=O)C[C@H]2C[C@@]3(C(=O)OC)C(=C[C@H](C4CCCC4)O[C@@H]3C)N(CCc3ccc(OC)c(OC)c3)C2=O)CC1	x	x	2	x	x	x
O=c1c2ccccc2[nH]c(=S)n1CCc1ccccc1	15	-106	5	-2	x	x
O=C(Nc1cccc(Br)c1)OC1CC2CC1[C@H]1CCCCN1[C@H]2Cc1ccccc1 (stereo partly specified)	x	x	3	x	x	x
C/C(=N\NC(=O)c1cc(-c2ccccc2)nc2ccccc12)c1ccc(Cl)cc1	x	x	-4	x	x	x
COc1ccc2c(c1)N[C@@](CCNC=O)(c1[nH]c3ccccc3c1CCNC=O)C2=O	x	x	-6	x	x	x
COC(=O)[C@]12C[C@H](CC(=O)NCCc3ccccc3OC)C(=O)N(Cc3cccc4ccccc34)C1=C[C@H](COCc1ccccc1)O[C@@H]2C	x	x	-1	x	x	x
CC(=O)/C(=N/Nc1cccc(Cl)c1)N1CCOCC1	6	64	3	-2	7	-18
SMILES	NR2E3 ag-1	NR2E3 ag-2	Rev-erbA mod	PG9 binder	NR2E3 ag conf	GAL4-VP16 luc
CCN(CC)S(=O)(=O)c1cccc(NC(=O)CNc2cccc(S(=O)(=O)N3CCCC3)c2)c1	0	85*	3	0	80*	61
C=C(c1ccccc1OCc1cccc(Cl)c1)n1ccnc1	x	x	-1	x	x	x
Clc1ccc2c(NCc3ccccc3)ccnc2c1	3	69	4	0	44	61
COc1ccc(C(=O)N[C@H]2CC[C@@]34CCCN3C(=O)CCC[C@H]4[C@H]2C)cc1	x	x	4	x	x	x
O=c1cc(CSc2ccc(Cl)cc2)nc(-c2ccccn2)[nH]1	0	101*	1	-1	98*	60
CCOc1ccc(S(=O)(=O)N2CCCCC2)cc1NC(=O)c1cccnc1OCC	x	-16	1	1	x	x
COc1ccc(OC)c(CN2C(=O)c3ccnn3CC2(C)c2nnnn2C2CCCC2)c1 (stereo unspecified)	x	x	5	x	x	x
O=C(CNC(=O)c1ccc(Cl)cc1)NO	x	x	2	x	x	x
CC(Cc1ccc(O)c(O)c1)(NN)C(=O)O (stereo unspecified)	x	x	-1	x	x	x
COC(=O)c1cn(NC(=O)C2CCC(C)CC2)c(=O)c2ccccc12 (stereo unspecified)	-3	-19	5	0	x	x
N#C/C(=N/Nc1ccc(OC(F)(F)F)cc1)C(N)=S	-1	93*	0	-2	93*	58
COC(=O)c1c(-c2ccc(Br)cc2)csc1NC(=O)Cc1ccc(OC)c(OC)c1	-2	8	-1	0	x	x
CCOc1ccc(S(=O)(=O)N2CCCCC2)c2ccccc12	0	58	3	0	55	-10
CC1(C(=O)Nc2ccc3c(c2)OCCO3)CCN1C(=O)Cc1ccc(-c2ccccc2)cc1 (stereo unspecified)	x	57	-10	1	56	45
C[C@@H]1CCN(C2CC2)S(=O)(=O)c2c(cccc2N2CCC[C@@H]2C)O1	x	x	6	x	x	x
O=S(=O)(c1cccs1)N1CCN(CC(O)COc2cc(Cl)ccc2Cl)CC1 (stereo unspecified)	-2	89*	1	1	96*	78*
COc1ccc(NS(=O)(=O)c2ccc3c(c2)NC(=O)CCS3)cc1Cl	-3	60	-5	1	34	34
COc1cccc(CN(C)C(=O)c2cc(COc3ccc(-n4cncn4)cc3)on2)c1	3	66	6	2	46	41
N#Cc1c(-c2cccs2)cc(-c2ccccn2)nc1N	2	62	1	1	27	-15
CCOc1ccc(C(=O)Nc2ccc(N3CCN(C(C)=O)CC3)cc2)cc1[N+](=O)[O-]	1	-15	0	-4	x	x
CCCCCCCCN1CCS(=O)(=O)N(Cc2ccc(Cl)cc2)C(C(=O)OC)C1 (stereo unspecified)	x	x	1	x	x	x
COc1ccc(N2CCN(C(=O)NC(=O)c3ccccc3)CC2)cc1	-4	9	6	-2	x	x
Cc1ccccc1NC(=O)Cc1nc(COC(=O)c2cc(Br)ccc2O)cs1	3	-4	17	2	x	x
Cc1ccc(-n2c(Cc3cccs3)nnc2SCc2ccc(Br)cc2)cc1	x	x	5	x	x	x
C[C@@H]1COc2cc(N3CCCC3)ccc2S(=O)(=O)N1C	x	x	-5	x	x	x
COc1ccc(NC(=O)CCNC(=O)c2ccccc2)cc1S(N)(=O)=O	1	-13	-2	-1	x	x
COc1ccc(C(C)=O)cc1CSc1nc2cc(C(=O)O)ccc2c(=O)n1Cc1ccccc1	4	-1	-2	-1	x	x
CCN(CC)c1ccc(S(=O)(=O)Nc2cc(Cl)ccc2Cl)cc1NC(=S)NC(=O)C1CCCC1	3	55	3	0	9	-6
